From PubChem
A selection: hits, their analogues and other compounds. The true share with any hit is near 2.3%.
Mcl1-Noxa inh: Mcl-1/Noxa binding inhibitors, primary screen, biochemical, TR-FRET, 1536-well; Induced myeloid leukemia cell differentiation protein Mcl-1 (Homo sapiens), Q07820; TR-FRET Mcl-1/Noxa peptide binding, 2 h; inhibition, % at 21.7 µM; 220,000 compounds, 1.5% hits;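 active = compounds that cut the protein-peptide binding signal by more than 50% relative to plate controls in a single-dose test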;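 note: His-tagged Mcl-1 with rhodamine Noxa BH3 peptide and terbium anti-His antibody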
DSG3 Ab inh: inhibitors of pemphigus antibody binding to DSG3, primary screen, biochemical, bead-based, flow cytometry, scFv-GFP; DSG3-coupled beads, scFv-anti-DSG3-GFP binding; hits give low values; binding (percent of control), % at 10 µM; 310,000 compounds, 0.48% hits;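 active = binding more than 3 SD below its plate's average and above zero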;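 note: hits lower antibody fragment binding to DSG3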
MCL1-BIM inh: inhibitors of MCL1 binding to BIM-BH3, primary screen, biochemical, fluorescence polarization. inhibition, % at 10.9 µM. 320,000 compounds, 0.68% hits. GST-MCL1 / FITC-Bim-BH3 fluorescence polarization. Induced myeloid leukemia cell differentiation protein Mcl-1 (Homo sapiens), Q07820;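 active = inhibition above the mean inhibition of all tested compounds plus 3 SD, set per campaign, cut at about 40% in these data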;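 note: higher means more loss of mP so more displacement of Bim peptide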
Mcl-1 Bim block: inhibitors of Bim peptide binding to Mcl-1, primary screen, biochemical, bead-based flow cytometry, multiplex | 190,000 compounds, 0.1% hits | Bim peptide-Mcl-1 binding | AID 1009, 2008 | inhibition, % at 10 µM | Induced myeloid leukemia cell differentiation protein Mcl-1 (Homo sapiens), Q07820; in the data active = inhibition above about 40%
Mcl1 Bid PPI: Mcl-1/Bid binding inhibitors, primary screen, biochemical, TR-FRET, 1536-well. Induced myeloid leukemia cell differentiation protein Mcl-1 (Homo sapiens), Q07820. TR-FRET Mcl-1/Bid-Dy647 peptide binding. inhibition, % at 21.7 µM. 220,000 compounds, 0.97% hits;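 active = compounds that cut the binding signal by more than half at the single screening dose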;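 note: His-tagged Mcl-1 with europium anti-His antibody binding Bid BH3 peptide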
T cell modulator: modulators of CD8 T cell-vesicle binding, primary screen, mouse 2C CD8+ T cells, flow cytometry | response (vesicle binding), % at 7 µM | AID 2052, 2009 | 330,000 compounds, 0.068% hits | 2C CD8+ T cell-vesicle binding; hits give low values;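 active = response, share of CD8 T cells binding vesicles, and their 90th percentile fluorescence all below set limits, cut at about 80% in these data, passing the limit was not always enough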;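 note: values below 100% mean blocked vesicle binding to the CD8+ T cells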
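Incubation: binding step 1.5 h, 37 °C, antibody labelling 20 min, ice; system: murine 2C transgenic CD8+ T lymphocytes; technique: cytometric PE anti-B7-1 and Alexa647 anti-CD8 signals after 1% paraformaldehyde fixation; also added: QL9-charged Drosophila Ld/ICAM-1/B7-1 vesicles; control set: naked versus QL9-loaded vesicles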
Bcl-xL conf: Bcl-xL inhibitors blocking Bim BH3 binding, confirmation, counter-screen for MCL1 inhibitor project, biochemical, fluorescence polarization; shares compounds with MCL1-BIM inh; GST-Bcl-xL / FITC-Bim BH3 peptide FP binding; inhibition, % at 10.9 µM; 1,700 compounds, 54% hits;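 active = inhibition above a cutoff equal to the mean inhibition of all tested compounds plus 3 SD, cut at about 30% in these data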
Target sequence (Q07817 whole entry, looked up): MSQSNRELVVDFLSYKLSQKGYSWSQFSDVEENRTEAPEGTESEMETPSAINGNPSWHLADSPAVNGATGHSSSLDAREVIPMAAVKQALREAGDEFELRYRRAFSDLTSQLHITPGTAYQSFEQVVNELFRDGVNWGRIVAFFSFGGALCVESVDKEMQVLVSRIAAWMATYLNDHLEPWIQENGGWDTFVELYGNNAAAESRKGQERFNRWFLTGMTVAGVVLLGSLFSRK
MCL1 BIM confirm: inhibitors of MCL1 binding to BIM-BH3, confirmation, biochemical, fluorescence polarization, triplicate; shares compounds with MCL1-BIM inh; GST-MCL1 / FITC-Bim-BH3 fluorescence polarization; inhibition, % at 10.9 µM; 1,700 compounds, 61% hits;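 active = inhibition above the average of all tested compounds plus 3 SD, cut at about 40% in these data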
Numbers stand for hits.

Screening COc1ccccc1NC(=O)c1ccc(CSc2ncccn2)cc1 returned Mcl1-Noxa inh inactive, MCL1-BIM inh inactive, Mcl-1 Bim block inactive, Mcl1 Bid PPI inactive and T cell modulator inactive.
`O=C(CSC1=Nc2ccccc2C2=NC(CC(=O)NC3CCCCC3)C(=O)N12)NCc1ccco1` (stereo not given) gave Mcl1-Noxa inh inactive, DSG3 Ab inh inactive, MCL1-BIM inh 63, Mcl-1 Bim block inactive, Mcl1 Bid PPI inactive, T cell modulator inactive, Bcl-xL conf 46 and MCL1 BIM confirm 56.
For O=C(CCN1C(=O)C2CC=CCC2C1=O)Nc1cccc(Cl)c1 (stereo not given) the results were MCL1-BIM inh inactive and T cell modulator inactive.
O=C(O)c1ccccc1NS(=O)(=O)c1cccc(-n2sc3ccccc3c2=O)c1 was read as DSG3 Ab inh 46.2, MCL1-BIM inh 55.9, T cell modulator inactive, Bcl-xL conf 35.0 and MCL1 BIM confirm 68.3.
Cc1ccc(N2C(=O)[C@@H]3[C@H](C2=O)C2c4ccccc4C=CN2[C@@H]3C(=O)c2ccco2)c(C)c1 (stereo not given in full) was read as DSG3 Ab inh inactive, MCL1-BIM inh 62.7, T cell modulator inactive, Bcl-xL conf 44.5 and MCL1 BIM confirm 58.8.
For COC(=O)C1C2OC(C(Br)C2Br)C1C(=O)OC (stereo not given) the results were DSG3 Ab inh inactive.
For O=Cc1cn(CCC(=O)O)nc1-c1cccc(Br)c1 the results were Mcl1-Noxa inh inactive, DSG3 Ab inh inactive, MCL1-BIM inh inactive, Mcl-1 Bim block inactive, Mcl1 Bid PPI inactive and T cell modulator inactive.
`Cc1nn2c(N)csc2nc1=O` gave Mcl1-Noxa inh inactive, MCL1-BIM inh 58, Mcl-1 Bim block inactive, Mcl1 Bid PPI inactive, T cell modulator inactive, Bcl-xL conf 51 and MCL1 BIM confirm 59.
`CC(C)(C)C1CC=C2C(C#N)=C(N)C(C#N)(C#N)C(c3cccs3)C2C1` (stereo not given) gave MCL1-BIM inh 63, T cell modulator inactive, Bcl-xL conf 114 and MCL1 BIM confirm 145.
`O=C1c2ccccc2C(=O)N1CCCc1cn(C[C@H]2CC[C@H](Cn3cc(CCCN4C(=O)c5ccccc5C4=O)nn3)O2)nn1` gave DSG3 Ab inh inactive.
Screening COc1ccc(C(=O)N/N=C(\C)c2ccc3c(c2)C2C=CCC2C(c2ccccc2)N3)cc1 (stereo not given) returned Mcl1-Noxa inh inactive, DSG3 Ab inh inactive, MCL1-BIM inh 56.5, Mcl-1 Bim block inactive, Mcl1 Bid PPI inactive, T cell modulator inactive, Bcl-xL conf inactive and MCL1 BIM confirm inactive.
For O=C(CSc1nc2ccccc2s1)NNC(=S)Nc1ccc(Cl)cc1 the results were Mcl1-Noxa inh inactive, DSG3 Ab inh inactive, MCL1-BIM inh 43.0, Mcl-1 Bim block inactive, Mcl1 Bid PPI inactive, T cell modulator inactive, Bcl-xL conf inactive and MCL1 BIM confirm inactive.
`CC(=O)C1=C(c2ccccc2)NC(=S)NC1c1cc(Cl)c(OC(C)C)c(Cl)c1` (stereo not given) gave Mcl1-Noxa inh inactive, DSG3 Ab inh inactive, MCL1-BIM inh inactive, Mcl-1 Bim block inactive, Mcl1 Bid PPI inactive and T cell modulator inactive.
`CCCCN(C(=O)COC(=O)C1(c2ccccc2)CC1)c1c(N)n(CCC)c(=O)[nH]c1=O` gave DSG3 Ab inh inactive.
